Rows were chosen to be rich in hits. Some 4.7% of all compounds tested hit in one or more screens of this group.
SKN-1 block – suppressors of acrylamide-induced Pgst-4::GFP reporter in worms, primary screen, SKN-1 inhibitor project, whole organism, uHTS, GFP/RFP fluorescence ratio, strain VP596; inhibition, % at 21.8 µM; 360,000 tested, 0.49% active; C. elegans VP596 Pgst-4::GFP/RFP ratio, 24 h;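 active = interference check ratio from 0.5 to 1.5 plus GFP to RFP signal ratio inhibition reaching or exceeding a fixed threshold, cut at about 30% in these data, passing the limit was not always enough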
MT1-MMP act inh – blockers of MT1-MMP proenzyme processing, primary screen, HT1080 RFP-PRO-GFP cells, GFP/RFP fluorescence. Matrix metalloproteinase-14 (Homo sapiens), P50281. GFP/RFP ratio fluorescence, overnight; percent of plate control window, DMSO zero. 360,000 tested, 0.061% active. GFP/RFP ratio change, % at 20 µM;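 active = GFP/RFP ratio change of at least 30% with cell ATP level not reduced by more than half and red fluorescence within 50% of control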
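Read-out: GFP/RFP fluorescence ratio; Test system: RFP-PRO-GFP reporter HT1080 cells; Compound dosing: single-point 20 µM compound, 1% DMSO; Times: overnight compound exposure at 37 °C.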
ADAM10 inh – human ADAM10 inhibitors, primary screen, biochemical, QFRET, HTS; Disintegrin and metalloproteinase domain-containing protein 10 (Homo sapiens), O14672; recombinant ADAM10, EDANS/DABCYL FRET peptide cleavage, 3 h; inhibition, % at 7 µM; 370,000 tested, 0.62% active; AID 720582, 2013;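 active = inhibition above a per-campaign cutoff equal to the mean of compounds falling between control-based bounds plus 3 SD, cut at about 20% in these data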
Target sequence (O14672 214-748 limits assumed): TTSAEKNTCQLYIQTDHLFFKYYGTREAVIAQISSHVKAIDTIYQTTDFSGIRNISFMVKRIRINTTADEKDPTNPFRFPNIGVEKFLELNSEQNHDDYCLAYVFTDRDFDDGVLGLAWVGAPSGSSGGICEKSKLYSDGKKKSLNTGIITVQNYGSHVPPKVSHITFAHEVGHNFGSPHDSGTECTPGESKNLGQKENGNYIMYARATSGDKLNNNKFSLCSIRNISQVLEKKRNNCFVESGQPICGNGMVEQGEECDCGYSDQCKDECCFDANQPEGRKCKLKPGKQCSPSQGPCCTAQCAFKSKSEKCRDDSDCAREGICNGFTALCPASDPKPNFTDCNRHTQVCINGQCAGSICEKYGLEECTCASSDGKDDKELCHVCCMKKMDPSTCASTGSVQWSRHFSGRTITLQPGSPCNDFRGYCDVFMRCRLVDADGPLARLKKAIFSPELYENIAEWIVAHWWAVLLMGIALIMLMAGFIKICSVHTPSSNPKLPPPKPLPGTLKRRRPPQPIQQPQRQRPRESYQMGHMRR
ADAM17 inh – ADAM17 inhibitors, primary screen, biochemical, QFRET | Disintegrin and metalloproteinase domain-containing protein 17 (Homo sapiens), P78536 | recombinant ADAM17, EDANS/DABCYL FRET peptide cleavage | inhibition, % at 6.95 µM | 370,000 tested, 0.83% active;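 active = inhibition above the mean of compounds lying between control limits plus 3 SD, set per campaign, cut at about 8.5% in these data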
NR3A LBD binder – binders of NR3A ligand-binding domain, primary screen, biophysical, differential scanning fluorimetry, uHTS; NR3A LBD differential scanning fluorimetry, Tm shift; 0% = protein alone, 100% = glycine-bound protein; 340,000 tested, 2.5% active; Glutamate receptor ionotropic, NMDA 3A (GRIN3A) ligand-binding domain; AID 1259313, 2017; Tm shift relative to glycine control, % at 25 µM;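 active = melting temperature shift of at least 10% of the positive control shift, at one fixed dose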
MPTP inh – mitochondrial permeability transition pore inhibitors, primary screen, biochemical, isolated mouse mitochondria, absorbance; inhibition, % at 10 µM; Ca2+ swelling absorbance, 30 min; AID 602449, 2012; 360,000 tested, 1.4% active;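 active = inhibition of 50% or more, scaled per plate between neutral and stimulator controls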
Each line names hits and unclear results; the compound was inactive in the other large screens.

CCOC(=O)c1cnc2c(ccc3ccccc32)c1Cl	none
O=C(CSc1nc(O)cc(=O)[nH]1)Nc1ccc2c(c1)CCC2	SKN-1 block 46
C=CCNC(=O)C1CC2Cn3c(nc4cc5ccccc5cc43)C2N1C (centres undefined)	NR3A LBD binder 12
O=C(COC(=O)CNC(=O)c1ccccc1)Nc1ccc(F)c([N+](=O)[O-])c1	NR3A LBD binder 13
COC(=O)c1ccc(NC(=O)Nc2ccccc2C)cc1	none
Cc1ccc(NC(=O)CSc2nc3ccccc3c3nc(CCc4c(C)n[nH]c4C)nn23)cc1F	none
CCc1nnc(NC(=O)C2CC(=O)N(Cc3ccco3)C2)s1 (centres undefined)	none
Cn1c(C(=O)Nc2ccccc2)cc2sccc21	NR3A LBD binder 22
CC(=O)N(c1ccccc1C)c1ccccc1C	none
Cc1cc(C(=O)N2CCCC(N3CCN(c4cccc(C(F)(F)F)c4)CC3)C2)n[nH]1 (centres undefined)	none
COc1ccc(NS(=O)(=O)c2ccc(N3CCOCC3)c(NC(=O)c3ccco3)c2)cc1	none
COc1ccc(/C=C(\C#N)C(=O)NC(C)c2ccccc2)cc1O (centres undefined)	none
COc1cc(/C=C/C(=O)OCC(=O)NCc2ccco2)ccc1OC(F)F	NR3A LBD binder 14.1
Cc1ccc(NC(=O)c2nc[nH]c2C(=O)Nc2ccc(C)cc2)cc1	none
CCc1ccc(CCC(=O)Nc2ccc(OC)cc2)o1	NR3A LBD binder 32
Cc1ccc(S(=O)(=O)Nc2ccc(NC(=O)c3cccs3)cc2)cc1	NR3A LBD binder 18
Cc1cc(=O)oc(C)c1C(=O)N1CCN(c2ccc(F)cc2)CC1	none
Cc1cccc(CC(=O)Nc2cc(C)c3c(=O)oc4ccccc4c3n2)c1	none
Cc1ccc(C(=O)NC(=S)Nc2ccccc2C(F)(F)F)c(C)c1	SKN-1 block 32
CC(=O)c1ccc(NC(=S)NCCc2ccc(S(N)(=O)=O)cc2)cc1	none
CCOC(=O)c1cc(NC(=O)Nc2ccccc2Cl)c(C)nc1C	none
COC(C[C@H](O)C[C@H](O)[C@@H](C)OCc1ccccc1)OC	none
O=[N+]([O-])c1cccc(-c2cc3ccccc3[nH]2)c1	NR3A LBD binder 33.6
O=C(N/N=C\c1c(O)ccc2ccccc12)c1ccc(O)cc1	NR3A LBD binder 41
CCCOc1ccc(/C=C2\SC(=S)N(CC3CCCO3)C2=O)cc1 (centres undefined)	none
CCOc1ccc(N2C(=O)CC(N(CCc3ccccc3)C(=O)/C=C/C(=O)O)C2=O)cc1 (centres undefined)	none
O=C(O)c1nc2nc(Cl)c(Cl)nc2[nH]1	NR3A LBD binder 14
Cc1ccc(C(=O)NCCc2sc(C)nc2C)cc1	none
COc1ccc(Nc2nnc(SCC(=O)/C=C3/N(C)c4ccccc4C3(C)C)s2)cc1	SKN-1 block 37
O=C(COc1ccc(Br)cc1)N1CCc2ccccc21	NR3A LBD binder 12
O=C(Nc1cccc(Cl)c1)c1ccc2c(=O)n3c(nc2c1)CCCCC3	none
CCOc1ccc(NC(=O)c2cccc(S(=O)(=O)NCc3cccnc3)c2)cc1	none (no result: NR3A LBD binder)
Cc1cccc(NC(=O)c2cc(-c3c(C)cc(C)cc3O)n[nH]2)c1	none
CCCC1NC(=O)c2cc3ccccc3cc2-n2c1nc1cc(F)ccc1c2=O (centres undefined)	none (no result: NR3A LBD binder)
Cc1ccc(S(=O)(=O)Nc2cc3c(C(=O)Nc4ccccc4)c(C)oc3c3ccccc23)cc1	NR3A LBD binder 12
COc1ccc(C(CCNCc2ccc(OC(C)C)cc2)c2ccccc2OC)cc1 (centres undefined)	none
CC1CCN(CCCCOc2ccc([N+](=O)[O-])cc2)CC1	none
COc1ccc(-c2coc3c(C(=O)NCc4ccc(F)c(F)c4)cccc23)c(C)c1	none (no result: NR3A LBD binder)
Cc1ccc(C)c(N2CCN(C(=O)CCc3nc(-c4cccc(F)c4)no3)CC2)c1	NR3A LBD binder 19.5
Cc1snc(SCc2cccc(Cl)c2)c1C#N	NR3A LBD binder 20.2
CC(C)(C)OC(=O)N1CCC(CC2CC(c3ccccc3)=NO2)(C(=O)NCc2ccccc2)CC1 (centres undefined)	none
CCCCCCNc1ccc(C(=O)OCC)cc1	none (no result: NR3A LBD binder)
COc1ccc(-c2nn(-c3ccccc3)cc2/C=C/C(=O)OCC(=O)Nc2cccc(C#N)c2)cc1	NR3A LBD binder 25
COc1cccc(NC(=O)CN(C)C(=O)/C=C/c2cn(-c3ccccc3)nc2-c2ccc(C)cc2)c1	NR3A LBD binder 17
COc1cccc(CNc2ncc(C(=O)Nc3cc(OC)c(OC)c(OC)c3)c(C)n2)c1	none
Cc1cc(C(F)(F)F)nn1C(=O)c1cccnc1Cl	none
CCOC(=O)c1cc(S(=O)(=O)N2CCN(Cc3ccccc3)CC2)cn1C	none
Cc1cc2nc(-c3ccc(SCC(=O)Nc4ccc(S(=O)(=O)N5CCCC5)cc4)nc3)[nH]c2cc1C	NR3A LBD binder 21.3
S=C(Nc1ccccc1)Nc1nc2ccccc2n1CCOc1ccc(Cl)cc1	SKN-1 block 59
O=C1c2ccccc2C(=O)c2c([N+](=O)[O-])ccc(O)c21	SKN-1 block 37.4
CCn1c(CCC(=O)Nc2nc3c(s2)CCCC3)nc2cc(S(=O)(=O)N(C)C)ccc21	SKN-1 block 54

Screening results: PubChem, several laboratories
